Wnt bcat act – activates Wnt/beta-catenin signaling in a reporter cell assay | activator, plate reader | activation, % at 9.35 µM | 1.2% of 300,000 active; in the data active = activation above about 30%, passing the limit was not always enough; inconclusive = no clear call, values can overlap the other calls;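 note: 0% = neutral control wells and 100% = positive control wells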
SR-BI DiI inh – inhibitors of mouse SR-BI mediated HDL lipid uptake | AID 488896 | Q61009 | ldlA[mSR-BI] CHO cells, DiI-HDL uptake fluorescence, 3 h | inhibition, % at 12.5 µM | 0.96% of 320,000 active;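 active = mean replicate inhibition of at least 70% and a set share of replicates each scoring 70 or more; inconclusive = meets just one of the two criteria; inactive = fails both criteria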;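 note: 0% = median of neutral control wells and 100% = median of positive control wells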
Target sequence (Q61009 whole entry, looked up): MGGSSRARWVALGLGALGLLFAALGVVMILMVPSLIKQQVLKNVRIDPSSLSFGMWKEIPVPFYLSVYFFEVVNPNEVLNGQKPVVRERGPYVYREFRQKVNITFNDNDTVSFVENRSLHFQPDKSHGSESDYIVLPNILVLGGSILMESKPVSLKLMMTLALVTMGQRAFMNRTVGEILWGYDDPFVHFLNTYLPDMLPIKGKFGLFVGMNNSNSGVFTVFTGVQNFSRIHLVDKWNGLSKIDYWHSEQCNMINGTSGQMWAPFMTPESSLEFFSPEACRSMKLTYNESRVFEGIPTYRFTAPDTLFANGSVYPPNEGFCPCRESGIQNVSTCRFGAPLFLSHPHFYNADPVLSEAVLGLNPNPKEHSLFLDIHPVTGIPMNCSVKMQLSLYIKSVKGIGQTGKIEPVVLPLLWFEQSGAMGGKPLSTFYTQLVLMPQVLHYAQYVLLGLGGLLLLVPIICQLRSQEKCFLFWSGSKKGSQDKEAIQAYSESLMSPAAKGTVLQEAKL
HSF-1 act – increases HSF-1 driven luciferase reporter signal; NIH3T3-HGL HSF-1 luciferase reporter, MG132, 8 h; 100% = twice DMSO control signal; activation, % at 9 µM; 1.7% of 300,000 active;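 active = mean replicate activation of at least 50% with a set share of replicates each reaching 50%; inconclusive = only one of those two conditions met; inactive = mean below 50% and too few replicates reaching it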;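 note: 0% = median of the neutral control wells and 100% = twice that signal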
MITF TRPM1 HTS – MITF TRPM1 promoter activation in melanoma cells; SK-MEL-5 TRPM1-promoter luciferase, 24 h; % of positive control, neutral wells = 0; 0.75% of 300,000 active; activation, % at 12.5 µM;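 active = mean activation of at least 80% with every replicate also reaching 80%; inconclusive = mean reaches 80% but some replicate falls short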;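 note: 0% = neutral control wells and 100% = parthenolide positive control wells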
SR-BI DiI-HDL act – SR-BI HDL lipid transfer activation | CHO ldlA[mSR-BI] cells, DiI-HDL uptake fluorescence, 3 h; 100 = double the neutral-control signal | activation, % at 12.5 µM | 0.096% of 320,000 active;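 active = mean replicate activation of at least 60% and every replicate at or above 60%; inconclusive = mean or all-replicate condition met, but not both; inactive = mean below 60% and not all replicates reaching 60%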;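 note: 0% = median plate neutral-control signal and 100% = twice that signal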
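Material: SR-BI-overexpressing, LDLR-lacking CHO cells | Dosing: Single compound concentration, delivered by pin transfer | Probe or stimulus: Labelled HDL, 10 µg/mL | Signal: Bottom-read cell fluorescence after medium removal, ex 550/em 595 nm | Schedule: 3 h, 37 °C | Evaluation: HDL uptake via cellular fluorescence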
* marks the source's active call; other numbers are inactive results; ? = inconclusive; nt = no result given. Sampled rows, rich in hits. Any-hit rate of the full collection: about 3.6%.

SMILES | Wnt bcat act | SR-BI DiI inh | HSF-1 act | MITF TRPM1 HTS | SR-BI DiI-HDL act
O=C(NCCc1c[nH]c2ccccc12)c1ccc2c(c1)OCO2 | -1 | 11 | 44 | 68 | -11
O=C(Nc1ccc(S(=O)(=O)N2CCOCC2)cc1)c1ccc(Br)o1 | nt | -28 | 59* | nt | 28
CC(=O)Nc1ccc(NC(=O)c2c(C)nn(Cc3ccccc3)c2Cl)cc1 | -1 | 9 | 26 | -1 | -9
O=C(NC1CC1)c1sc2cc(Cl)ccc2c1Cl | 14 | -1 | 42 | 111* | 1
COc1ccc(Nc2nc(N3CCOCC3)nc(N3CCOCC3)n2)cc1 | -4 | 12 | -9 | nt | -12
Cc1cc(Nc2cc(Cl)cc(Cl)c2)cc(=O)n1-c1cc(Cl)cc(Cl)c1 | -4 | nt | nt | nt | nt
N/C(=N\OC(=O)c1ccco1)c1ccc(Cl)cc1 | 65* | -4 | 25 | 56 | 4
CC(C)(C)S(=O)(=O)N1C[C@H]2C(=CC[C@@H]3C(=O)N(c4ccccc4)C(=O)[C@@H]32)[C@H]1CCO | -1 | -1 | nt | 0 | 1
NC(=O)Cc1ccc(Nc2nnc(-c3ccccc3)c3ccccc23)cc1 | 1 | -2 | nt | 1 | 2
CC(=O)C1=C(C)NC(SCC(=O)c2ccc(Cl)cc2)=C(C#N)C1c1ccco1 (configuration not stated) | nt | -1 | 29 | 14 | 1
Cc1cc(C)n(CCC(=O)N/N=C/c2ccc(Br)c([N+](=O)[O-])c2)n1 | 36* | 3 | 20 | -6 | -3
Cc1ccc(C)c(NC(=O)CCc2c(C)nn(-c3ccc(N4CCCCC4)nn3)c2C)c1 | 6 | 83* | 22 | 10 | -83
Cc1ccc(OCc2cc(C(=O)N3CCC(Oc4cccnc4)CC3)no2)cc1C | 5 | -10 | -9 | 13 | 10
O=C1C(C=Nc2ccccc2)=C(O)c2ccccc21 | 12 | 13 | 54* | 29 | -13
CC(C)C[C@H]1COc2cc(N3CCC[C@H]3CO)ccc2S(=O)(=O)N1 | -1 | nt | nt | nt | nt
CCOc1ccc(CCNC(=O)c2nnn(CC(=O)Nc3ccc(OC)c(OC)c3)c2N)cc1OCC | 3 | 72* | -28 | -26 | -72
CCC(C)Sc1ccc(-c2nc3ccc(Cl)cn3c2NCc2ccccc2)cc1 (configuration not stated) | ? | 19 | nt | 84* | -19
Cc1ccc2nc(NC(=O)c3ccc(OCC4CCCO4)cc3)sc2c1 (configuration not stated) | -6 | ? | 57* | -12 | -72
CCOC(=O)c1sc(NC(=O)CCN2CCC(C)CC2)c(C(=O)OCC)c1C | -1 | 11 | 233* | 6 | -11
CN(C)c1nc(N)nc(CSc2nnnn2-c2ccc(F)cc2)n1 | -3 | 15 | 60* | -17 | -15
COCc1cc(N2CCN(C(=O)OC(C)(C)C)C[C@H]2C)ccc1Br | -3 | nt | nt | nt | nt
COC(=O)c1cc(C)nc(Nc2nc(C(N)Cc3ccc(Cl)cc3)cs2)n1 (configuration not stated) | 641* | nt | nt | nt | nt
Cc1ncoc1C(=O)Nc1ccc(Oc2ccccc2)cc1 | nt | 0 | 52* | 38 | 0
CCCCOc1ccc(CSc2ncn[nH]2)cc1 | -2 | 4 | 86* | 67 | -4
O=C1C=C(c2cccc3c2Oc2ccccc2S3)C[C@@H](c2ccc(Cl)cc2)C1 | -7 | 3 | nt | 5 | -3
SMILES | Wnt bcat act | SR-BI DiI inh | HSF-1 act | MITF TRPM1 HTS | SR-BI DiI-HDL act
O=C(Nc1ccc(N2CCOCC2)c(Cl)c1)c1ccc(F)cc1 | 16 | 38 | -3 | 122* | -38
Cc1ccc(NC(=O)Nc2ccc(Cl)c(Cl)c2)nc1 | 19 | 7 | 53* | nt | -7
N#CCc1ccc(NC(=O)Nc2cccc(Cl)c2)cc1 | nt | nt | 25 | 83* | nt
COc1ccc(C(=O)Nc2ccc3[nH]ncc3c2)cc1 | 0 | 19 | 38 | nt | -19
Cc1cc(C)c(NS(=O)(=O)c2cccc3cccnc23)c(C)c1 | nt | -21 | 25 | -3 | 21
C/C(=N\OC(=O)c1ccc(F)cc1)c1ccc(F)c(F)c1 | 0 | -7 | 54* | nt | 7
CCOc1cc(NC(=S)NC)c(OCC)cc1NC(=O)c1ccc(OC)cc1 | -5 | 82* | 10 | -1 | -82
Cc1cc(C)c(C)c(S(=O)(=O)N2CCC(C(=O)N(C)Cc3nc4ccccc4c(=O)[nH]3)CC2)c1C | -4 | 47 | nt | 5 | -47
COC(=O)c1c(-c2ccc(OC)cc2)c2c(c3c4cc(OC)ccc4n(S(=O)(=O)c4ccc(C)cc4)c13)C(=O)N(C)C2 | -8 | nt | nt | nt | nt
COc1ccc(CNC(=O)COC(=O)CCC(=O)c2cccs2)cc1 | 39* | -10 | 4 | -2 | 10
C/C(=N\NC(=O)c1cc2c(s1)CCC(C)C2)c1ccc[nH]1 (configuration not stated) | ? | 3 | nt | 104* | -3
COc1cccc(-c2cc(C(=O)NCc3ccco3)c3ccccc3n2)c1 | 1 | 37 | 3 | nt | -37
CCN=C1NC(c2ccccc2C(F)(F)F)C(C(=O)OC)=C(C)N1C (configuration not stated) | 0 | nt | nt | nt | nt
Cc1ccc(CSCCNC(=O)c2ccc(N(C)S(=O)(=O)c3ccccc3)cc2)cc1 | nt | 19 | 15 | 6 | -19
NC(=O)NN=C1CCC(O)CC1CC(=O)O (configuration not stated) | 9 | nt | nt | nt | nt
O=C(Nc1nccs1)c1cccc(N2C(=O)c3cccc4c([N+](=O)[O-])ccc(c34)C2=O)c1 | 0 | -10 | 170* | -32 | 10
O=C(COC(=O)c1ccccc1F)NC1CCCC1 | 3 | -6 | 21 | -8 | 6
Cc1cccc(C)c1N/C=C/c1onc(C)c1[N+](=O)[O-] | nt | -22 | -14 | 14 | 22
CCOc1cc(NC(=S)NCC2CCCO2)c(OCC)cc1NC(=O)c1ccccc1C (configuration not stated) | 0 | 8 | 12 | nt | -8
COc1ccc(Cl)c2c1[nH]c1nc(SCc3ccccn3)nnc12 | 14 | 30 | 103* | 61 | -30
O=C(COC(=O)c1ccc(O)cc1O)Nc1ccc(Cl)cn1 | 0 | -4 | 16 | -1 | 4
Cc1[nH]n(-c2ccc(Br)cc2)c(=O)c1/C=N/NC(=O)c1ccccc1 | 1 | 136* | 39 | -25 | -136
Nc1nnc(SCc2ccc([N+](=O)[O-])cc2)s1 | 0 | -13 | 17 | 4 | 13
COc1cc(SC)ccc1C(=O)Nc1ncc(Cl)cc1Cl | 70* | 40 | 63* | 16 | -40
COc1ccc(OCCSc2ncccn2)cc1 | nt | -13 | ? | 38 | 13
Cc1ccc(NC(N)=S)cc1C | -2 | -7 | 8 | -8 | 7
O=C1NC[C@@H](CCCCN2C[C@H](Cc3ccc(O)cc3)N(CCc3ccc(O)cc3)C(=O)C2=O)N(CCc2ccc(O)cc2)C1=O | -4 | nt | nt | nt | nt
COc1ccc2nc(NN=Cc3cccc(C)n3)cc(C)c2c1 | 1 | nt | nt | nt | nt

High-throughput results deposited in PubChem BioAssay by Broad Institute.
